Source: ChEMBL document CHEMBL3399918, “In vitro radical scavenging and cytotoxic activities of novel hybrid selenocarbamates” (Bioorg Med Chem, 2015)
Calls of active or inactive are those of the source. The rule behind the calls is not given here.

Legend:
[1] = Antioxidant activity assessed as DPPH radical scavenging activity at 0.5 mg/ml after 180 mins; assay type: physicochemical; settings: 3 h
Procedure, shortened: (§1)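 Compounds in absolute ethanol, serially diluted from 1 mg/mL, mixed 1:1 with […] in ethanol. Final range 0.016–0.5 mg/mL, 6 concentrations. Incubated at 37 °C in the dark, with decolourisation followed at 517 nm at several time intervals. % scavenged = (A vehicle control − A sample)/A control × 100. Quadruplicate; mean ± SD.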

[2] = tested on: CCRF-CEM; experiment: Cytotoxicity against human CCRF-CEM cells after 72 hrs by MTT assay; assay type: functional
Procedure, shortened: (§2)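 CCRF-CEM, HT-29, PC-3 and HTB-54 cells grown in RPMI 1640 with 10% foetal calf serum, 2 mM L-glutamine, penicillin/streptomycin, 10 mM HEPES (pH 7.4). Five concentrations, 0.01–100 μM, 72 h at 37 °C, 5% CO2; MTT read-out. GI50, TGI and LC50 versus untreated controls; at least 3 independent experiments in quadruplicate.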

[3] = tested on: HT-29; experiment: Cytotoxicity against human HT-29 cells after 72 hrs by MTT assay; assay type: functional; settings: HT-29, 72 h; procedure, shortened: as §2
[4] = Cytotoxicity against human BEAS2B cells after 72 hrs by MTT assay; assay type: cell-based, BEAS-2B; settings: for GI50 at 72 h: BEAS2B cells; for LC50 / TGI: beas-2b, 72 h
Procedure, shortened: (§3)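 Non-malignant lines: 184B5 (normal breast) in Hams F-12/DMEM (50:50) with published supplements; BEAS-2B (bronchial epithelium) in Hams F-12/DMEM (50:50) with 10% foetal calf serum, 2 mM L-glutamine, penicillin/streptomycin. Compounds at five concentrations, 0.01–100 μM, 72 h, 37 °C, 5% CO2; MTT read-out. GI50, TGI, LC50 relative to untreated controls; ≥3 independent experiments in quadruplicate.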

[5] = tested on: MCF7; experiment: Cytotoxicity against human MCF7 cells after 72 hrs by MTT assay; assay type: functional; settings: MCF7, 72 h; for CC50: read-out: LC50 (the source's name)
Procedure, shortened: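 MCF-7 cells grown in EMEM with 10% foetal calf serum, 2 mM L-glutamine, 100 units/mL penicillin, 100 µg/mL streptomycin. Exposed to five concentrations between 0.01 and 100 μM for 72 h, 37 °C, humidified 5% CO2; MTT read-out. GI50, TGI, LC50 relative to untreated controls; ≥3 independent experiments in quadruplicate.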

[6] = Cytotoxicity against human 184B5 cells after 72 hrs by MTT assay; assay type: cell-based; settings: for GI50 at 72 h: 184B5 cells; for LC50 / TGI: 184b5, 72 h; procedure, shortened: as §3
[7] = Cytotoxicity against human HTB-54 cells after 72 hrs by MTT assay; assay type: functional; settings: HTB-54, 72 h; for CC50: read-out: LC50 (the source's name); procedure, shortened: as §2
[8] = Cytotoxicity against human PC3 cells after 72 hrs by MTT assay; assay type: functional; settings: PC-3, 72 h; procedure, shortened: as §2
[9] = Antioxidant activity assessed as ABTS radical scavenging activity at 0.1 mg/ml after 6 mins; assay type: physicochemical; settings: 0.1 h
Procedure, shortened: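 Diluted with 50% ethanol to A741 0.700 ± 0.02. A741 decrease read after 6 min against a 50% ethanol blank. % scavenged relative to a vehicle-plus-radical control. Quadruplicate.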

[10] = Antioxidant activity assessed as ABTS radical scavenging activity by measuring Trolox equivalent antioxidant capacity after 6 mins; assay type: physicochemical; settings: 0.1 h
Procedure, shortened: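 ABTS dissolved in deionized water at 1 mg/mL, oxidised to radical cation with potassium persulfate (2.45 mM final), kept overnight at room temperature in dark, then diluted with 50% ethanol to A741 = 0.700 ± 0.02. Compound (1 mg/mL ethanol stock) added 1:10 (0.1 mg/mL); A741 decrease read after 6 min against 50% ethanol blank. Trolox positive control; quadruplicate; TEAC from calibration curve.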

[11] = Antioxidant activity assessed as DPPH radical scavenging activity at 0.25 mg/ml; assay type: physicochemical; settings: TDE = time-dependent effect; procedure, shortened: as §1
[12] = Glutathione peroxidase-like activity assessed as reduction in H2O2 reduction by tiophenol based UV absorption spectrometry
Procedure, shortened: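 Iwaoka–Tomoda thiophenol method. Compound in ethanol at 0.1 mg/mL, mixed in equal volumes with 2 mM PhSH in ethanol and 5 mM H2O2 in ethanol (stock concentrations). Data collected every 5 s. Negative control contained compound, vehicle and PhSH without H2O2. Triplicate; mean ± SD.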

[13] = Glutathione peroxidase-like activity assessed as reduction in H2O2 reduction at 0.033 mg/ml by tiophenol based UV absorption spectrometry
Procedure, shortened: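 Iwaoka–Tomoda method: compound in ethanol (0.1 mg/mL stock) mixed in equal volumes with 2 mM PhSH and 5 mM H2O2 (both ethanol stocks), thiophenol-driven catalytic H2O2 reduction. Data collected every 5 s. Negative control without H2O2 (compound, vehicle, PhSH). Triplicate.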

Compound: CCOC(=O)Nc1ccc([Se][Se]c2ccc(NC(=O)OCC)cc2)cc1
- inhibition (INH) [1]: 37%
- GI50 [2]: 24.6 µM
- LC50 [2]: 74.3 µM
- TGI [2]: 49.5 µM
- GI50 [3]: 26 µM
- LC50 [3]: 76.1 µM
- TGI [3]: 51.1 µM
- GI50 at 72 h [4]: 16.1 µM
- LC50 [4]: 71.9 µM
- TGI [4]: 44 µM
- GI50 [5]: 9.9 µM
- TGI [5]: 39 µM
- CC50 [5]: 68.3 µM
- GI50 at 72 h [6]: 5.7 µM
- LC50 [6]: 58.7 µM
- TGI [6]: 16.7 µM
- GI50 [7]: 31.2 µM
- TGI [7]: 56.6 µM
- CC50 [7]: 82 µM
- GI50 [8]: 28.8 µM
- LC50 (concentration causing 50% net cell kill) [8]: 75.7 µM
- TGI [8]: 52.2 µM
- inhibition (INH) [9]: 21.3%
- Activity [10]: 13.6 µg/µL

Compound: CC(C)COC(=O)Nc1ccc([Se][Se]c2ccc(NC(=O)OCC(C)C)cc2)cc1
- inhibition (INH) [1]: 66.5%
- inhibition (INH) [11]: tde
- GI50 [2]: 9.8 µM
- LC50 [2]: 70.2 µM
- TGI [2]: 39.8 µM
- Activity [12]: inactive
- GI50 [3]: 19.9 µM
- LC50 [3]: 77.4 µM
- TGI [3]: 48.6 µM
- GI50 at 72 h [4]: 13.1 µM
- LC50 [4]: 72.4 µM
- TGI [4]: 42.7 µM
- GI50 [5]: 19 µM
- TGI [5]: 49.7 µM
- CC50 [5]: 80.5 µM
- GI50 at 72 h [6]: 5.5 µM
- LC50 [6]: 56.6 µM
- TGI [6]: 10.5 µM
- GI50 [7]: 29 µM
- TGI [7]: 52.9 µM
- CC50 [7]: 76.9 µM
- GI50 [8]: 24.2 µM
- LC50 (concentration causing 50% net cell kill) [8]: 73.7 µM
- TGI [8]: 48.9 µM
- inhibition (INH) [9]: 29.6%
- Activity [10]: 20 µg/µL

Compound: CCOC(=O)Nc1ccc([Se]C#N)cc1
- inhibition (INH) [1]: 37%
- GI50 [2]: 9.8 µM
- LC50 [2]: 68.8 µM
- TGI [2]: 39.1 µM
- GI50 [3]: 9.3 µM
- LC50 [3]: 66.6 µM
- TGI [3]: 38 µM
- Activity [13]: Active
- GI50 at 72 h [4]: 21.7 µM
- LC50 [4]: 72.2 µM
- TGI [4]: 46.9 µM
- GI50 [5]: 8.9 µM
- TGI [5]: 36.7 µM
- CC50 [5]: 67.8 µM
- GI50 at 72 h [6]: 5.5 µM
- LC50 [6]: 59 µM
- TGI [6]: 18.6 µM
- GI50 [7]: 24.9 µM
- TGI [7]: 49.3 µM
- CC50 [7]: 72.7 µM
- GI50 [8]: 9.9 µM
- LC50 (concentration causing 50% net cell kill) [8]: 68.4 µM
- TGI [8]: 39.2 µM
- inhibition (INH) [9]: 26.3%
- Activity [10]: 17.4 µg/µL

Compound: CCCCOC(=O)Nc1ccc([Se][Se]c2ccc(NC(=O)OCCCC)cc2)cc1
- inhibition (INH) [1]: 36.1%
- GI50 [2]: 16.7 µM
- LC50 [2]: 72.3 µM
- TGI [2]: 44.5 µM
- GI50 [3]: 27.6 µM
- LC50 [3]: 82.4 µM
- TGI [3]: 55 µM
- GI50 at 72 h [4]: 24.2 µM
- LC50 [4]: 75 µM
- TGI [4]: 49.6 µM
- GI50 [5]: 17.3 µM
- TGI [5]: 46.3 µM
- CC50 [5]: 75.2 µM
- GI50 at 72 h [6]: 7.2 µM
- LC50 [6]: 63.1 µM
- TGI [6]: 26 µM
- GI50 [7]: 35.2 µM
- TGI [7]: 57.3 µM
- CC50 [7]: 79.4 µM
- GI50 [8]: 28.6 µM
- LC50 (concentration causing 50% net cell kill) [8]: 76.4 µM
- TGI [8]: 52.5 µM
- inhibition (INH) [9]: 7.3%
- Activity [10]: 2.67 µg/µL

Compound: N#C[Se]c1ccc(NC(=O)Oc2ccccc2)cc1
- inhibition (INH) [1]: 19.3%
- GI50 [2]: 22.9 µM
- LC50 [2]: 73.2 µM
- TGI [2]: 48 µM
- GI50 [3]: 11.7 µM
- LC50 [3]: 71.7 µM
- TGI [3]: 41.7 µM
- GI50 at 72 h [4]: 8.9 µM
- LC50 [4]: 69.3 µM
- TGI [4]: 38.2 µM
- GI50 [5]: 4 µM
- TGI [5]: 35.9 µM
- CC50 [5]: 67.8 µM
- GI50 at 72 h [6]: 0.4 µM
- LC50 [6]: 61.2 µM
- TGI [6]: 22.7 µM
- GI50 [7]: 26.2 µM
- TGI [7]: 50.2 µM
- CC50 [7]: 74.4 µM
- GI50 [8]: 9.1 µM
- LC50 (concentration causing 50% net cell kill) [8]: 68 µM
- TGI [8]: 37.5 µM
- inhibition (INH) [9]: > 25%
- Activity [10]: 29 µg/µL

Compound: C=CCOC(=O)Nc1ccc([Se][Se]c2ccc(NC(=O)OCC=C)cc2)cc1
- inhibition (INH) [1]: 30%
- GI50 [2]: 4.6 µM
- LC50 [2]: 46.9 µM
- TGI [2]: 8.7 µM
- GI50 [3]: 25.9 µM
- LC50 [3]: 79.5 µM
- TGI [3]: 52.7 µM
- GI50 at 72 h [4]: 14.3 µM
- LC50 [4]: 71.4 µM
- TGI [4]: 42.9 µM
- GI50 [5]: 20.8 µM
- TGI [5]: 47.2 µM
- CC50 [5]: 73.6 µM
- GI50 at 72 h [6]: 6.4 µM
- LC50 [6]: 60.4 µM
- TGI [6]: 21.5 µM
- GI50 [7]: 29.8 µM
- TGI [7]: 56.6 µM
- CC50 [7]: 83.3 µM
- GI50 [8]: 25 µM
- LC50 (concentration causing 50% net cell kill) [8]: 74.7 µM
- TGI [8]: 49.9 µM
- inhibition (INH) [9]: 10.9%
- Activity [10]: 5.5 µg/µL

Compound: CCCCOC(=O)Nc1ccc([Se]C#N)cc1
- inhibition (INH) [1]: 6.6%
- GI50 [2]: 6.5 µM
- LC50 [2]: 63.5 µM
- TGI [2]: 27.9 µM
- GI50 [3]: 8.1 µM
- LC50 [3]: 63.7 µM
- TGI [3]: 31.3 µM
- GI50 at 72 h [4]: 5 µM
- LC50 [4]: 54.5 µM
- TGI [4]: 12.2 µM
- GI50 [5]: 6.6 µM
- TGI [5]: 20.2 µM
- CC50 [5]: 59.7 µM
- GI50 at 72 h [6]: 5.3 µM
- LC50 [6]: 56.8 µM
- TGI [6]: 14.5 µM
- GI50 [7]: 17.2 µM
- TGI [7]: 43.4 µM
- CC50 [7]: 69.5 µM
- GI50 [8]: 12.4 µM
- LC50 (concentration causing 50% net cell kill) [8]: 69.3 µM
- TGI [8]: 40.8 µM
- inhibition (INH) [9]: 12.6%
- Activity [10]: 6.77 µg/µL

Compound: COc1ccc(OC(=O)Nc2ccc([Se][Se]c3ccc(NC(=O)Oc4ccc(OC)cc4)cc3)cc2)cc1
- inhibition (INH) [1]: > 50%
- GI50 [2]: 5.3 µM
- LC50 [2]: 63.1 µM
- TGI [2]: 25.8 µM
- Activity [12]: inactive
- GI50 [3]: 13 µM
- LC50 [3]: 79.2 µM
- TGI [3]: 46.1 µM
- GI50 at 72 h [4]: 0.6 µM
- LC50 [4]: 62.3 µM
- TGI [4]: 19.9 µM
- GI50 [5]: 9.7 µM
- TGI [5]: 42.8 µM
- CC50 [5]: 76.8 µM
- GI50 at 72 h [6]: 3.4 µM
- LC50 [6]: 43.5 µM
- TGI [6]: 8.1 µM
- GI50 [7]: 18 µM
- TGI [7]: 46.3 µM
- CC50 [7]: 74.5 µM
- GI50 [8]: 4.4 µM
- LC50 (concentration causing 50% net cell kill) [8]: 64.6 µM
- TGI [8]: 28.2 µM
- inhibition (INH) [9]: > 25%
